Measurements published in publication PMC6360136 (Investigational new drugs, 2018).

What was measured:
Type in all cases: cell-based, human
[1] = tested on: VEGF-A secretion in PANC-1 and EC46 cells; experiment: VEGF-A AlphaLISA; conditions: 12 h
PANC-1 cells = experiment: Cell viability assay; conditions: PANC-1 cells, MTT, 48 h
[2] = tested on: EC68, EC46 and PANC-1 cells; experiment: Cell growth MTT assay; conditions: in vitro studies, Fig. 1, MTT 48 h
Summary of the method: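 PANC-1 and primary patient-derived pancreatic cancer lines EC46 and EC68 were grown in DMEM/F-12K (1:1) with 10% FBS at 37 °C and 5% CO2. Cells were seeded at 5000/well and attached overnight. They were then exposed for 48 h to the test compound at various concentrations or to EtOH solvent control. Viability was read by MTT, and curves were fitted by nonlinear regression.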

[3] = tested on: RTKs (EGFR, Met, IGF-1Rβ) in PANC-1 and EC46 cells; experiment: Immunoblot analysis of receptor tyrosine kinases; conditions: 24 h
Summary of the method: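 PANC-1 and EC46 cells were seeded at 200,000/well and attached overnight. Medium was renewed with the test compound or EtOH control added. Whole-cell lysates were taken at 24 h in phosphatase-safe buffer and protein was quantified by BCA. Equal protein was resolved on 4–12% SDS-PAGE and transferred to PVDF. Blots were probed for EGFR, Met, IGF-1Rβ and β-actin, with chemiluminescent detection.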

`CC[C@H](C)[C@@H]1C(=O)N2CCC[C@@H]2C(=O)O[C@H](C(C)(C)C)C[C@@H](C)C[C@@H](O)C(C)(C)C2=N[C@H](CCC(=O)N[C@@H](Cc3ccc(OC)cc3)C(=O)N(C)[C@@H](C)C(=O)N1C)CS2` [Apra S10, apratoxin S10] was tested, and the “effect on VEGF-A secretion” value [1] was “inhibited the secretion of VEGF-A at low nanomolar to subnanomolar concentrations”, the GI50 (PANC-1 cells) was 2.75 nM and the “concentration required to achieve the maximal response” value [2] was “around 50 nM”. The “concentration required to achieve the maximal response (minimum effective concentration)” value [2] was about 40 ng/mL and the “effect on RTKs” value [3] was “potently downregulated various RTKs”.
